Results as given in ChEMBL document CHEMBL2069246, “Oxadiazoles in medicinal chemistry” (J Med Chem, 2012).

Tests used:
[1] = Lipophilicity, log D of the compound at pH 7.4; type: physicochemical; details: buffer
[2] = Dissociation constant, pKa of the compound; type: physicochemical
[3] = target: CYP2C19 (Homo sapiens, UniProt P33261); test: Time dependent inhibition of human recombinant CYP2C19 coexpressed in Escherichia coli at 50 uM using mephenytoin as probe; type: ADME
In short: (§1)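 Time-dependent inhibition of human recombinant P450s. Compound is preincubated 30 min at 37 °C with and without NADPH, then percent inhibition is read. Run at 10 and 50 μM, with the 50 μM value reported.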

[4] = target: CYP2D6 (Homo sapiens, UniProt P10635); test: Time dependent inhibition of human recombinant CYP2D6 coexpressed in Escherichia coli at 50 uM using bufuralol as probe; type: ADME; in short: as §1
[5] = target: T1, Cytochrome P450 3A4 (Homo sapiens, UniProt P08684); test: Inhibition of human recombinant CYP3A4 coexpressed in Escherichia coli; type: ADME
In short: (§2)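 Human recombinant cytochrome P450s at 37 °C. Read-out is inhibition of metabolic degradation of each isoform's substrate. Percent inhibition is measured at five test concentrations and converted to IC50.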

[6] = target: CYP3A4 (Homo sapiens, UniProt P08684); test: Time dependent inhibition of human recombinant CYP3A4 coexpressed in Escherichia coli at 50 uM using midazolam as probe; type: ADME; in short: as §1
[7] = target: T2, Cytochrome P450 2C19 (Homo sapiens, UniProt P33261); test: Activity of human recombinant CYP2C19 assessed as enzyme contribution towards compound metabolism at 37 degC; type: ADME
In short: (§3)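 CYP reaction phenotyping with human recombinant P450 isoforms at 37 °C. Each isoform's share of compound metabolism is given as percent contribution relative to the other isoforms in the test.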

[8] = target: T3, Cytochrome P450 2C9 (Homo sapiens, UniProt P11712); test: Inhibition of human recombinant CYP2C9 coexpressed in Escherichia coli; type: ADME; in short: as §2
[9] = target: T4, Cytochrome P450 1A2 (Homo sapiens, UniProt P05177); test: Inhibition of human recombinant CYP1A2 coexpressed in Escherichia coli using phenacetin as probe; type: ADME; in short: as §2
T4 sequence (P05177 whole entry): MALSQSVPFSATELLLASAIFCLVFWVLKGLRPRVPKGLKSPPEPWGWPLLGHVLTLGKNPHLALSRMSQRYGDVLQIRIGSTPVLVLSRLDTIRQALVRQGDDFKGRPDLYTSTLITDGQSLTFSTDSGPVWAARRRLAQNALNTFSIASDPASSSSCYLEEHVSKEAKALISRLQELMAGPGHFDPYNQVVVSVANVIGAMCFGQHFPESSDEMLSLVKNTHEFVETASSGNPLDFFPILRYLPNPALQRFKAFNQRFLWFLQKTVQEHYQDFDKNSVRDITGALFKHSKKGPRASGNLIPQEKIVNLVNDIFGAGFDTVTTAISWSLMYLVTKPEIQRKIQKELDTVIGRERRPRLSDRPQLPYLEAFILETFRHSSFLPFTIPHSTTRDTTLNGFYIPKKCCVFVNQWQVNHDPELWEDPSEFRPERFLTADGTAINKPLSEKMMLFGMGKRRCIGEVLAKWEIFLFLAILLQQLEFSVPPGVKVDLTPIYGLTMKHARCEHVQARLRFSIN

[10] = target: T1, Cytochrome P450 3A4; test: Activity of human recombinant CYP3A4 assessed as enzyme contribution towards compound metabolism at 37 degC; type: ADME; design: concentration or dose not given beside the values; in short: as §3
[11] = target: T5, CYP2C8 (Homo sapiens, UniProt P10632); test: Time dependent inhibition of human recombinant CYP2C8 coexpressed in Escherichia coli at 50 uM using amodiaquine as probe; type: ADME; in short: as §1
T5 sequence (P10632 whole entry): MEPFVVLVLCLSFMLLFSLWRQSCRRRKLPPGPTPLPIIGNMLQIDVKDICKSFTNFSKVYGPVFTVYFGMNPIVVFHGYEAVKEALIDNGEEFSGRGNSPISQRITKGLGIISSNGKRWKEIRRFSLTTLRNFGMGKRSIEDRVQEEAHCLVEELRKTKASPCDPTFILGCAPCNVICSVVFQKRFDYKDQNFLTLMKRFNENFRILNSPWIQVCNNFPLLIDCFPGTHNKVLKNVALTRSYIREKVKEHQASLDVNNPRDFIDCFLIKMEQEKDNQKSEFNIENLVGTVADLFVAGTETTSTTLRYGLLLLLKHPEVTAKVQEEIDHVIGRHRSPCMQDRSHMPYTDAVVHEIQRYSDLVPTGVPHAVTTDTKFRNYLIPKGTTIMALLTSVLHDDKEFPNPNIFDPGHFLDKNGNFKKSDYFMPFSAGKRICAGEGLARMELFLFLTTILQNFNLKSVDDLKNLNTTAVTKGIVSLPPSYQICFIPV

[12] = Intrinsic clearance in human liver microsomes at 1 mg/ml; type: ADME, Microsome; details: read-out: CLH
In short: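 Compound incubated 45 min at 37 °C with human liver microsomes at 1 mg/mL. CLint is taken from the rate of parent disappearance.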

[13] = target: T6, Cytochrome P450 2C8 (Homo sapiens, UniProt P10632); test: Activity of human recombinant CYP2C8 assessed as enzyme contribution towards compound metabolism at 37 degC; type: ADME; in short: as §3
T6 sequence (P10632 whole entry): T5 sequence (P10632 whole entry)

[14] = target: T2, Cytochrome P450 2C19; test: Inhibition of human recombinant CYP2C19 coexpressed in Escherichia coli; type: ADME; in short: as §2
[15] = target: T7, Cytochrome P450 2D6 (Homo sapiens, UniProt P10635); test: Inhibition of human recombinant CYP2D6 coexpressed in Escherichia coli; type: ADME; in short: as §2
[16] = target: T7, Cytochrome P450 2D6; test: Activity of human recombinant CYP2D6 assessed as enzyme contribution towards compound metabolism at 37 degC; type: ADME; in short: as §3
[17] = target: T4, Cytochrome P450 1A2; test: Activity of human recombinant CYP1A2 assessed as enzyme contribution towards compound metabolism at 37 degC; type: ADME; in short: as §3
[18] = target: T8, CYP1A2 (Homo sapiens, UniProt P05177); test: Time dependent inhibition of human recombinant CYP1A2 coexpressed in Escherichia coli at 50 uM using phenacetin as probe; type: ADME; in short: as §1
T8 sequence (P05177 whole entry): T4 sequence (P05177 whole entry)

[19] = target: T6, Cytochrome P450 2C8; test: Inhibition of human recombinant CYP2C8 coexpressed in Escherichia coli; type: ADME; in short: as §2
[20] = target: T3, Cytochrome P450 2C9; test: Activity of human recombinant CYP2C9 assessed as enzyme contribution towards compound metabolism at 37 degC; type: ADME; in short: as §3
[21] = target: CYP2C9 (Homo sapiens, UniProt P11712); test: Time dependent inhibition of human recombinant CYP2C9 coexpressed in Escherichia coli at 50 uM using diclofenac as probe; type: ADME; in short: as §1
[22] = target: Voltage-gated inwardly rectifying potassium channel KCNH2 (Homo sapiens, UniProt Q12809); test: Inhibition of human ERG channel expressed in CHO cells by patch clamp assay
Sequence of Voltage-gated inwardly rectifying potassium channel KCNH2 (Q12809 whole entry): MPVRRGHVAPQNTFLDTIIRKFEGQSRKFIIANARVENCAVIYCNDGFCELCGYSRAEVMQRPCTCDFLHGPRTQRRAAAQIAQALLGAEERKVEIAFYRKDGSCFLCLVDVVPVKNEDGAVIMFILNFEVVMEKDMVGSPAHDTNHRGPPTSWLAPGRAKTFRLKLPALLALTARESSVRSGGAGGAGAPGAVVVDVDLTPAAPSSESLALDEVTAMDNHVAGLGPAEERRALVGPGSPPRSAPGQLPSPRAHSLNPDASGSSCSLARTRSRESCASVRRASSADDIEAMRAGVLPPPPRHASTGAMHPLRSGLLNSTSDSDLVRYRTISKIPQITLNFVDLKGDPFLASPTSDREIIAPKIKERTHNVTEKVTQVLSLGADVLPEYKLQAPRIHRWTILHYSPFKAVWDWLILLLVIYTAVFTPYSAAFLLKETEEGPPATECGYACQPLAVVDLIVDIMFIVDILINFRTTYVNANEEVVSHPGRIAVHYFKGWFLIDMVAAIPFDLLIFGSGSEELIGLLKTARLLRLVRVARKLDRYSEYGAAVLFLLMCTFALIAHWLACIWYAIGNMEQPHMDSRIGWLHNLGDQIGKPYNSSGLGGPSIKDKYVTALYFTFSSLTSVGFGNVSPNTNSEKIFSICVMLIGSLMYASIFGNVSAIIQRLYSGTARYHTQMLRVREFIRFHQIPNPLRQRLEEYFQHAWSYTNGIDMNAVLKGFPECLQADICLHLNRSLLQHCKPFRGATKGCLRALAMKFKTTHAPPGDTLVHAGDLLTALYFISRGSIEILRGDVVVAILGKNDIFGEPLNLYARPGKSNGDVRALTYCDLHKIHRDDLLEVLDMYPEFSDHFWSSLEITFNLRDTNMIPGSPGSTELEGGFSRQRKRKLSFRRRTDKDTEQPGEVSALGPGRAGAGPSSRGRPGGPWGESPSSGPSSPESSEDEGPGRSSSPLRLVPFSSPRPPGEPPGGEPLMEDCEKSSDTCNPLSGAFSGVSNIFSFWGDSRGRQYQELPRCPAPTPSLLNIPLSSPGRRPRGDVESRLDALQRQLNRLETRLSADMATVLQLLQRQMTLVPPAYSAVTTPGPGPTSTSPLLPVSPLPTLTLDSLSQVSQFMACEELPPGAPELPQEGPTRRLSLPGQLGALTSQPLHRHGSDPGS

Sequence of CYP2D6 (P10635 whole entry): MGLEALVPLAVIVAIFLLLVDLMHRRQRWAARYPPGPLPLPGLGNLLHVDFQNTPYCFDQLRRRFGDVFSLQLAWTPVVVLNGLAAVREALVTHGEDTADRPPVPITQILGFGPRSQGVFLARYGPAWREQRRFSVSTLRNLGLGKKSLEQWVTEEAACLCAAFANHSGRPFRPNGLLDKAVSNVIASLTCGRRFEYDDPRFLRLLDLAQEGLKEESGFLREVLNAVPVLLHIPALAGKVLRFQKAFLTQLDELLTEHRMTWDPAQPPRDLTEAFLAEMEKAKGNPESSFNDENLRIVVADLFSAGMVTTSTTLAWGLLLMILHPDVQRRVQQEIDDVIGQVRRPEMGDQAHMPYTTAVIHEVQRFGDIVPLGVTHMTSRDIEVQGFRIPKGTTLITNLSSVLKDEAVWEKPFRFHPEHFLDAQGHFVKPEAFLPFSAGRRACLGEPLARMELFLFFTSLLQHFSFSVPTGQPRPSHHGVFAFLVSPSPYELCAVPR
T7 sequence (P10635 whole entry): as above
Sequence of CYP2C19 (P33261 whole entry): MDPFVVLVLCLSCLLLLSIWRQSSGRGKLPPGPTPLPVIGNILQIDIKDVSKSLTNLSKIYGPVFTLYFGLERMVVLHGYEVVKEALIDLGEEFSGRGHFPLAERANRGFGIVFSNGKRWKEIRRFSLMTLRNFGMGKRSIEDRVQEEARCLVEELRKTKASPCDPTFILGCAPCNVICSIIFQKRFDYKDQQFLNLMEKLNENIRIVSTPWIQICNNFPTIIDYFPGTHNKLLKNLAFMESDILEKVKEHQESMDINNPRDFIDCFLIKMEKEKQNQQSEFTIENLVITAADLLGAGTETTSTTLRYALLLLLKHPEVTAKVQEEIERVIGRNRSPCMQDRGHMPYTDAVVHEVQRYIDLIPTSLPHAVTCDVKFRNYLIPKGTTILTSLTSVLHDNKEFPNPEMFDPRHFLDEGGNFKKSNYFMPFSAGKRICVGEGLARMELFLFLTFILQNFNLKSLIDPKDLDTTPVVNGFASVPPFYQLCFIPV
T2 sequence (P33261 whole entry, canonical isoform): as the sequence (P33261 whole entry) above
Sequence of CYP3A4 (P08684 whole entry): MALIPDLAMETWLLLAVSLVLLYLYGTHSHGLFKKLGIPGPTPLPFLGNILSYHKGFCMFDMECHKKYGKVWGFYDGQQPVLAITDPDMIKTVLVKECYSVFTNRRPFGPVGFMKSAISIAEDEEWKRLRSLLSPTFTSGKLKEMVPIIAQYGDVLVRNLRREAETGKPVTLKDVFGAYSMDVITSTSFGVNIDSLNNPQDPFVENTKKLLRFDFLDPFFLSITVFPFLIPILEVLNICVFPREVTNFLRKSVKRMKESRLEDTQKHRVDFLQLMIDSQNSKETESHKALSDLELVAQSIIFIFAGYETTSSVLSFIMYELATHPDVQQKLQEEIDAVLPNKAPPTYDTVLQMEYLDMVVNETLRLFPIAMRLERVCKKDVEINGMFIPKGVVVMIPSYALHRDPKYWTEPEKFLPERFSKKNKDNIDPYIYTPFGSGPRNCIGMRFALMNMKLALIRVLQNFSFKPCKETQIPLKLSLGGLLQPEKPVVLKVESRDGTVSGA
T1 sequence (P08684 whole entry, canonical isoform): as the sequence (P08684 whole entry) above
Sequence of CYP2C9 (P11712 whole entry): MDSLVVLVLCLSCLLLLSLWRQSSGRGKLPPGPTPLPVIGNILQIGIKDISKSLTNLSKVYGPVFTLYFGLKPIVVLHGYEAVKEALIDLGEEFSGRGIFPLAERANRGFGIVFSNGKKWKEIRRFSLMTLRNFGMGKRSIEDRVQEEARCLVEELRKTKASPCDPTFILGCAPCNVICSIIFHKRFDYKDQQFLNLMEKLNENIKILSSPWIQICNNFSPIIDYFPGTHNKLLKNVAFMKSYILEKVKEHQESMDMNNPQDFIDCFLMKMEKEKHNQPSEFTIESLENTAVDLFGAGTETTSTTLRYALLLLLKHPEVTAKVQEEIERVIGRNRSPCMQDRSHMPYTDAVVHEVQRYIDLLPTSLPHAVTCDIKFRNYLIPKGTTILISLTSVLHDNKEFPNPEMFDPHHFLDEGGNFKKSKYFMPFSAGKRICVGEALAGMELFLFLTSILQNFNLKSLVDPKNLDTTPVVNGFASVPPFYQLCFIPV
T3 sequence (P11712 whole entry): as above

SMILES | logD [1] | pKa [2] | inhibition at 50 µM [3] | inhibition at 50 µM [4] | IC50 [5] | inhibition at 50 µM [6] | Activity [7] | IC50 [9] | Activity [10] | inhibition at 50 µM [11] | microsomal CLint [12] | Activity [13] | IC50 [14] | IC50 [15] | Activity [16] | Activity [17] | inhibition at 50 µM [18] | IC50 [19] | CYP isoform contribution to compound metabolism [20] | inhibition at 50 µM [21] | also measured
CCOC(=O)N1CCN(Cc2nc(-c3cccc(Cl)c3)no2)CC1 | 4.8 | 3.4 | – | – | – | – | – | – | – | – | – | – | – | – | – | – | – | – | – | – | –
Clc1cc(-c2nnc(CSc3nnc(-c4ccncc4)n3C3CC3)o2)ccn1 | – | – | < 12% | < 11% | > 20 µM | < 7% | 0% | > 20 µM | 100% | < 14% | 8 µL/min/mg | 0% | > 20 µM | > 20 µM | 0% | 0% | < 10% | > 20 µM | 0% | < 19% | IC50 [8]: > 20 µM
c1cc(-c2noc(C3CCCCC3)n2)ccn1 | – | – | < 12% | < 9% | 10.2 µM | < 7% | 38% | 2.4 µM | 17.7% | < 13% | 83 µL/min/mg | 1.5% | 1.2 µM | 10 µM | 8.6% | 29.5% | < 7% | > 20 µM | 4.7% | < 19% | IC50 [8]: 17.6 µM
O=C(NC1CCCCC1)c1nnc(CS(=O)(=O)c2ccccc2)o1 | – | – | < 12% | < 9% | > 20 µM | < 7% | 45.4% | > 20 µM | 52.2% | < 13% | < 5 µL/min/mg | 0% | > 20 µM | > 20 µM | 2.4% | 0% | < 7% | > 20 µM | 0% | < 19% | IC50 [8]: > 20 µM
c1cncc(-c2ccc(-c3noc(C4CN5CCC4CC5)n3)o2)c1 (configuration not stated) | 0.7 | 8.8 | – | – | – | – | – | – | – | – | – | – | – | – | – | – | – | – | – | – | IC50 [22]: 6.4 µM
c1cncc(-c2ccc(-c3nnc(C4CN5CCC4CC5)o3)o2)c1 (configuration not stated) | < 0 | 9.1 | – | – | – | – | – | – | – | – | – | – | – | – | – | – | – | – | – | – | IC50 [22]: 20.2 µM
CCOC(=O)N1CCN(Cc2noc(-c3cc(Cl)ccc3F)n2)CC1 | 4.3 | 4 | – | – | – | – | – | – | – | – | – | – | – | – | – | – | – | – | – | – | IC50 [22]: 31 µM

Now from value to compound, other results behind:

logD [1] | pKa [2] | inhibition at 50 µM [3] | inhibition at 50 µM [4] | IC50 [5] | inhibition at 50 µM [6] | Activity [7] | IC50 [9] | Activity [10] | inhibition at 50 µM [11] | microsomal CLint [12] | Activity [13] | IC50 [14] | IC50 [15] | Activity [16] | Activity [17] | inhibition at 50 µM [18] | IC50 [19] | CYP isoform contribution to compound metabolism [20] | inhibition at 50 µM [21] | SMILES | also measured
– | – | < 12% | < 11% | 14.2 µM | 30% | 0.1% | > 20 µM | 99.5% | < 14% | > 300 µL/min/mg | 0.2% | > 20 µM | > 20 µM | 0% | 0.2% | < 10% | > 20 µM | 0% | < 19% | Clc1cc(-c2nc(CSc3nnc(-c4ccncc4)n3C3CC3)no2)ccn1 | IC50 [8]: > 20 µM
– | – | < 12% | < 11% | 14.6 µM | 42% | 0.1% | > 20 µM | 99.8% | < 14% | 93 µL/min/mg | 0% | 1.3 µM | 9.4 µM | 0.1% | 0% | < 10% | > 20 µM | 0.1% | < 19% | O=C(NCc1ccncc1)c1nc(CS(=O)(=O)c2ccccc2)no1 | IC50 [8]: 2.2 µM
– | – | < 12% | < 11% | > 20 µM | < 7% | 0% | > 20 µM | 0% | < 14% | < 5 µL/min/mg | 0% | 9.8 µM | 5.7 µM | 100% | 0% | < 10% | > 20 µM | 0% | < 19% | O=C(NCc1ccncc1)c1nnc(CS(=O)(=O)c2ccccc2)o1 | IC50 [8]: 1.7 µM
– | – | 13% | < 11% | > 20 µM | < 7% | 14.8% | > 20 µM | 11.7% | < 14% | 17 µL/min/mg | 1.5% | 1.3 µM | > 20 µM | 1.1% | 68.5% | < 10% | > 20 µM | 2.4% | < 19% | c1cc(-c2nnc(C3CCCCC3)o2)ccn1 | IC50 [8]: > 20 µM
– | – | < 19% | < 9% | > 20 µM | < 7% | 7.9% | > 20 µM | 91.5% | < 13% | 50 µL/min/mg | 0% | > 20 µM | > 20 µM | 0.1% | 0.2% | < 7% | > 20 µM | 0.3% | < 19% | O=C(NC1CCCCC1)c1nc(CS(=O)(=O)c2ccccc2)no1 | IC50 [8]: > 20 µM
5.1 | 6.7 | < 12% | < 9% | > 20 µM | 9% | 2.2% | > 20 µM | 92.1% | < 13% | 9 µL/min/mg | 0.9% | > 20 µM | 10.2 µM | 2.3% | 1.5% | < 7% | > 20 µM | 1% | < 19% | c1ccc(CN2CCN(Cc3nc(-c4ccccc4)no3)CC2)cc1 | –
3.1 | 2.1 | – | – | – | – | – | – | – | – | – | – | – | – | – | – | – | – | – | – | CN(Cc1nc2ccccc2c(=O)[nH]1)Cc1nc(-c2ccccc2)no1 | –
2.3 | 3.7 | – | – | – | – | – | – | – | – | – | – | – | – | – | – | – | – | – | – | C[C@@H](Oc1nnc(-c2ccncc2)n1C)c1nnc(-c2cccc(Cl)c2)o1 | IC50 [22]: 21.5 µM
3.2 | 3.5 | – | – | – | – | – | – | – | – | – | – | – | – | – | – | – | – | – | – | CCOC(=O)N1CCN(Cc2nnc(-c3cc(Cl)ccc3F)o2)CC1 | –
3.3 | 3.5 | – | – | – | – | – | – | – | – | – | – | – | – | – | – | – | – | – | – | CCOC(=O)N1CCN(Cc2nnc(-c3cccc(Cl)c3)o2)CC1 | –
